Measurements of several laboratories.
Compare with care: the assays were run in different laboratories.
Organism: Bacillus subtilis
Observed: microbial growth

SMILES | test | test system | setting | MIC
Fc1ccccc1NCc1ccc(Oc2ccccn2)cc1 |  |  |  | 1.8 µg/mL
O=C(O)c1ccc(-n2cc(/C=N/Nc3ccc(F)cc3)c(-c3ccc(F)cc3)n2)cc1 |  | ATCC6623 |  | 25 µg/mL
O=C(O)CN1C(=O)/C(=C/c2c3ccccc3c(-c3ccc(N(c4ccccc4)c4ccccc4)cc3)c3ccccc23)NC1=S | broth dilution | ATCC6633 |  | > 1000 µg/mL
CCCC[P+](/C=C(/c1ccccc1)c1cc(Cl)ccc1OC)(CCCC)CCCC |  |  | 21 h | 1 µM
Cc1cc(/C=C2\Sc3ccccc3N2CCCN2CCCCC2)c2ccccc2[n+]1C.[I-] | broth dilution | 168 |  | 8 µg/mL
CN(C)[C@@H]1C(O)=C(C(N)=O)C(=O)[C@@]2(O)C(O)=C3C(=O)c4c(O)cccc4[C@@](C)(O)[C@H]3C[C@@H]12 |  | ATCC6633 |  | 2 µg/mL
Brc1ccc(NCc2ccc(Oc3ccccn3)cc2)cc1 |  |  |  | > 3.1 µg/mL
CC(=O)NCN1N=C(C)C(=NNn2c(-c3ccccc3)nc3ccccc3c2=O)C1=O | broth dilution |  | 24 h | 59.9 µM
CC1CCN(CCCN2/C(=C/c3cc[n+](C)c4ccccc34)Sc3ccccc32)CC1.[I-] | broth dilution | 168 |  | 4 µg/mL
COc1cc(O)c2c(c1)/C=C/C[C@H](O)[C@H](O)C(=O)/C=C/C[C@H](C)OC2=O |  |  |  | > 500 µg/mL
N#Cc1ccc(N/N=C/c2cn(-c3ccc(C(=O)O)cc3)nc2-c2ccc(F)cc2)cc1 |  | ATCC6623 |  | 25 µg/mL
O=C1NC(=S)S/C1=C\c1c2ccccc2c(-c2ccc(N(c3ccccc3)c3ccccc3)cc2)c2ccccc12 | broth dilution | ATCC6633 |  | > 1000 µg/mL
C[n+]1c(/C=C/c2ccc(O)cc2)cc(/C=C2\Sc3ccccc3N2CCCN2CCOCC2)c2ccccc21.[I-] | broth dilution | 168 |  | 4 µg/mL
O=C(O)c1ccc(-n2cc(/C=N/Nc3c(F)c(F)cc(F)c3F)c(-c3cccc(F)c3)n2)cc1 |  | ATCC6623 |  | 12.5 µg/mL
CCCCCCCCCCCCOC(=O)c1cc(O)c(O)c(O)c1 | broth dilution | ATCC6633 |  | 25 to 50 µM
CSc1ccc(/C=C/c2cc(/C=C3\Sc4ccccc4N3CCCN3CCCC3)c3ccccc3[n+]2C)cc1.[I-] | broth dilution | 168 |  | 16 µg/mL
O=C1NC(=S)N/C1=C\c1ccc(-c2ccc(N(c3ccccc3)c3ccccc3)cc2)cc1 | broth dilution | ATCC6633 |  | > 1000 µg/mL
CC1(C)S[C@@H]2[C@H](NC(=O)[C@H](N)c3ccccc3)C(=O)N2[C@H]1C(=O)O | broth dilution | BS01 |  | 0.13 µg/mL
O=C(O)c1ccc(-n2cc(/C=N/Nc3cccc(Cl)c3)c(-c3cccc(F)c3)n2)cc1 |  | ATCC6623 |  | 12.5 µg/mL
Cc1cc(/C=C2\Sc3ccccc3N2CCCN2CCC(C)CC2)c2ccccc2[n+]1C.[I-] | broth dilution | 168 |  | 1 µg/mL
O=C(O)c1ccc(-n2cc(/C=N/N(Cc3ccccc3)c3ccccc3)c(-c3cccc(F)c3)n2)cc1 |  | ATCC6623 |  | 1.56 µg/mL
CC1=NN(CNc2ccc(C(=O)O)cc2)C(=O)C1=NNn1c(-c2ccccc2)nc2ccccc2c1=O | broth dilution |  | 24 h | 50.5 µM
CCCCC[P+](/C=C(/c1ccccc1)c1cc(Cl)ccc1O)(CCCCC)CCCCC |  |  | 21 h | ~2 µM
O=C(O)CN1C(=O)/C(=C/c2ccc(-c3ccc(N(c4ccccc4)c4ccccc4)cc3)cc2)NC1=S | broth dilution | ATCC6633 |  | 3.9 µg/mL

SMILES | test | test system | setting | MIC
CC1=NN(CNC(=O)c2ccccc2)C(=O)C1=NNn1c(-c2ccccc2)nc2ccccc2c1=O | broth dilution |  | 24 h | 51.9 µM
NC[C@H]1O[C@H](O[C@H]2[C@H](O)[C@@H](O[C@H]3O[C@H](CO)[C@@H](O)[C@H](N)[C@H]3O)[C@H](N)C[C@@H]2N)[C@H](O)[C@@H](O)[C@@H]1O |  |  |  | 2 to 4 µg/mL
O=C1NC(=S)N/C1=C\c1c2ccccc2c(-c2ccc(N(c3ccccc3)c3ccccc3)cc2)c2ccccc12 | broth dilution | ATCC6633 |  | > 1000 µg/mL
CNC(=O)c1cc(Oc2ccc(NC(=O)Nc3ccc(Cl)c(C(F)(F)F)c3)cc2)ccn1 |  | 168 |  | 5 µM
C/C=C(\C)c1cc(OC(=O)c2c(C)c(Cl)c(O)c(Cl)c2O)c(C)c(O)c1C(=O)O | broth dilution | BS01 |  | 64 µg/mL
O=C1NC(=S)N/C1=C\c1ccc(-c2ccc(N(c3ccccc3)c3ccccc3)cc2)c2ccccc12 | broth dilution | ATCC6633 |  | > 1000 µg/mL
CC1(C)S[C@@H]2[C@H](NC(=O)[C@H](N)c3ccccc3)C(=O)N2[C@H]1C(=O)O | broth dilution | 168 |  | 32 µg/mL
O=C(O)CN1C(=O)/C(=C/c2ccc(-c3ccc(N(c4ccccc4)c4ccccc4)cc3)cc2)SC1=S | broth dilution | ATCC6633 |  | 1.95 µg/mL
CCCC[P+](/C=C(/c1ccccc1)c1cc(Cl)ccc1O)(CCCC)CCCC |  |  | 21 h | 10 µM
c1ccc(NCc2ccc(Oc3ccccn3)cc2)cc1 |  |  |  | 1.6 µg/mL
CCCCCC[P+](/C=C(/c1ccccc1)c1cc(Cl)ccc1O)(CCCCCC)CCCCCC |  |  | 21 h | 2 µM
CN[C@H](CC(C)C)C(=O)N[C@H]1C(=O)N[C@@H](CC(N)=O)C(=O)N[C@H]2C(=O)N[C@H]3C(=O)N[C@H](C(=O)N[C@H](C(=O)O)c4cc(O)cc(O)c4-c4cc3ccc4O)[C@H](O)c3ccc(c(Cl)c3)Oc3cc2cc(c3O[C@@H]2O[C@H](CO)[C@@H](O)[C@H](O)[C@H]2O[C@H]2C[C@](C)(N)[C@H](O)[C@H](C)O2)Oc2ccc(cc2Cl)[C@H]1O | broth dilution | 168 |  | 0.25 µg/mL
COc1ccc(NCc2ccc(Oc3ccccn3)cc2)cc1 |  |  |  | > 6.24 µg/mL
CCCCOC(=O)c1cc(O)c(O)c(O)c1 | broth dilution | ATCC6633 |  | > 200 µM
Fc1ccc(NCc2ccc(Oc3ccccn3)cc2)cc1 |  |  |  | 1.6 µg/mL
CC1(C)CCC(C)(C)c2cc(C(=O)Nc3ccc(C(=O)O)cc3)ccc21 | broth dilution |  | 24 h | 50 to 100 µM
C/C=C(\C)c1cc(OC(=O)c2c(O)c(C)c(O)c(Cl)c2/C(C)=C/C)c(C)c(O)c1C(=O)O | broth dilution | BS01 |  | 32 µg/mL
CN[C@H](CC(C)C)C(=O)N[C@H]1C(=O)N[C@@H](CC(N)=O)C(=O)N[C@H]2C(=O)N[C@H]3C(=O)N[C@H](C(=O)N[C@H](C(=O)O)c4cc(O)cc(O)c4-c4cc3ccc4O)[C@H](O)c3ccc(c(Cl)c3)Oc3cc2cc(c3O[C@@H]2O[C@H](CO)[C@@H](O)[C@H](O)[C@H]2O[C@H]2C[C@](C)(N)[C@H](O)[C@H](C)O2)Oc2ccc(cc2Cl)[C@H]1O |  | ATCC6623 |  | 0.39 µg/mL
CCCCCC[P+](/C=C(/c1ccccc1)c1cc(Cl)ccc1OC)(CCCCCC)CCCCCC |  |  | 21 h | 2 µM
O=C(O)c1ccc(-n2cc(/C=N/Nc3cccc(Cl)c3F)c(-c3cccc(F)c3)n2)cc1 |  | ATCC6623 |  | 1.56 µg/mL
Brc1cccc(NCc2ccc(Oc3ccccn3)cc2)c1 |  |  |  | > 6.2 µg/mL
O=C(O)c1ccc(-n2cc(/C=N/Nc3cccc(Cl)c3F)c(-c3ccc(F)cc3)n2)cc1 |  | ATCC6623 |  | 3.12 µg/mL
Cc1cccc(NCc2ccc(Oc3ccccn3)cc2)c1 |  |  |  | > 3.1 µg/mL
